Measured values reported in ChEMBL document CHEMBL2029265, “2-(Pyrrolidin-1-yl)ethyl-3,4-dihydroisoquinolin-1(2H)-one derivatives as potent and selective histamine-3 receptor antagonists” (J Med Chem, 2012).
Active and inactive are the calls of the source. The calls are words filed in the database; no cut-off is given here.

Legend:
[1] = target: T1, Alpha-2A adrenergic receptor (Homo sapiens, UniProt P08913); assay: Binding affinity to alpha-2A receptor
T1 sequence (P08913 whole entry): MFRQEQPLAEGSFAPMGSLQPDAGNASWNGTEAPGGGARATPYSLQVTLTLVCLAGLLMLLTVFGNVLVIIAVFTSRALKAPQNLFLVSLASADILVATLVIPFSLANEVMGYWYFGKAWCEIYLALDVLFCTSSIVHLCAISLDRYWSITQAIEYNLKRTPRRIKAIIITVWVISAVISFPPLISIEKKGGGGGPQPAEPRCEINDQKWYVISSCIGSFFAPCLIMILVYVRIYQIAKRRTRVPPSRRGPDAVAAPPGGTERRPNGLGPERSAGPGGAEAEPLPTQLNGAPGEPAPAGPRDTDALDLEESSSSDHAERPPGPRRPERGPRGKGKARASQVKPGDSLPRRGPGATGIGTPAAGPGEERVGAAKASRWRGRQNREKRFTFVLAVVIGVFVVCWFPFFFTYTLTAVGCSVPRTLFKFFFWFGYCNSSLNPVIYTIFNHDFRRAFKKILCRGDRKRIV

[2] = target: 5-hydroxytryptamine receptor 6 (Homo sapiens, UniProt P50406); assay: Binding affinity to 5-HT6 receptor
[3] = target: T2, 5-hydroxytryptamine receptor 1A (Homo sapiens, UniProt P08908); assay: Binding affinity to 5-HT1A receptor
T2 sequence (P08908 whole entry): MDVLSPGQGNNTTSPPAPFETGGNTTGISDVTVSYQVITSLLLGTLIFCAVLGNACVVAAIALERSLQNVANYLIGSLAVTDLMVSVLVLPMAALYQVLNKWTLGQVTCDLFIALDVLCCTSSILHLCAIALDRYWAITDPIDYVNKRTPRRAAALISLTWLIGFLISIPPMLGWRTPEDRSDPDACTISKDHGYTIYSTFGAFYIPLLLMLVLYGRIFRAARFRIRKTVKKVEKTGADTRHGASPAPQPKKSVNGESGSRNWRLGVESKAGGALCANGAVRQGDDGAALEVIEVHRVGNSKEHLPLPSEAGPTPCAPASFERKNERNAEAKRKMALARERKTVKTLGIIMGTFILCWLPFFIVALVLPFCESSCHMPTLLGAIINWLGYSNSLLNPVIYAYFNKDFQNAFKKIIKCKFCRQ

[4] = target: 5-hydroxytryptamine receptor 2B (Homo sapiens, UniProt P41595); assay: Binding affinity to 5-HT2B receptor
Sequence of 5-hydroxytryptamine receptor 2B (P41595 whole entry): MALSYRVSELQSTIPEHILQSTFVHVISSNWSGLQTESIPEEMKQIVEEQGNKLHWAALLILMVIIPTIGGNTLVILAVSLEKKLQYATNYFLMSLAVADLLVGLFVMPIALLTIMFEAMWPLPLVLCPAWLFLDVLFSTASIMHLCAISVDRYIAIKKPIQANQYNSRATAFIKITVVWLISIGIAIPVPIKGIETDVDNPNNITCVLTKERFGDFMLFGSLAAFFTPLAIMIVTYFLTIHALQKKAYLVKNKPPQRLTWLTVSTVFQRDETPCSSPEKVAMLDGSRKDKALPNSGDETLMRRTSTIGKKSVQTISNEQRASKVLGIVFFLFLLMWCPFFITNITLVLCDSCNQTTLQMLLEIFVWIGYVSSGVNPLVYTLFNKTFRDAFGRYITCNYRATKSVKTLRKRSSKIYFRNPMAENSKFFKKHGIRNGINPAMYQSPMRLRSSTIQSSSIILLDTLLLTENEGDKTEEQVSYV

D(2) dopamine receptor = D(2) dopamine receptor (Homo sapiens, UniProt P14416); assay: Binding affinity to D2 receptor
[5] = target: Sodium-dependent serotonin transporter (Homo sapiens, UniProt P31645); assay: Binding affinity to 5-HT transporter
Histamine H1 receptor = Histamine H1 receptor (Homo sapiens, UniProt P35367); assay: Binding affinity to H1 receptor
Histamine H2 receptor = Histamine H2 receptor (Homo sapiens, UniProt P25021); assay: Binding affinity to H2 receptor
Sequence of Histamine H2 receptor (P25021 whole entry): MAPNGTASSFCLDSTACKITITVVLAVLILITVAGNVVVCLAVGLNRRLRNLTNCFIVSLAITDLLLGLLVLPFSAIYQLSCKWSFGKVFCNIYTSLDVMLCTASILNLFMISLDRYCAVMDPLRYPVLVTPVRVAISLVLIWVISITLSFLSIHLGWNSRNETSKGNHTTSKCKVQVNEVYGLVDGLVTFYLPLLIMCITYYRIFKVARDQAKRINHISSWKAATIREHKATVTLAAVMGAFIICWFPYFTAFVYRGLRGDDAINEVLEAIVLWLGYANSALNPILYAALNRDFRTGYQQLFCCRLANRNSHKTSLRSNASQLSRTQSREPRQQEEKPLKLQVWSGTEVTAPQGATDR

[6] = target: Sodium-dependent dopamine transporter (Homo sapiens, UniProt Q01959); assay: Binding affinity to DAT
Sequence of Sodium-dependent dopamine transporter (Q01959 whole entry): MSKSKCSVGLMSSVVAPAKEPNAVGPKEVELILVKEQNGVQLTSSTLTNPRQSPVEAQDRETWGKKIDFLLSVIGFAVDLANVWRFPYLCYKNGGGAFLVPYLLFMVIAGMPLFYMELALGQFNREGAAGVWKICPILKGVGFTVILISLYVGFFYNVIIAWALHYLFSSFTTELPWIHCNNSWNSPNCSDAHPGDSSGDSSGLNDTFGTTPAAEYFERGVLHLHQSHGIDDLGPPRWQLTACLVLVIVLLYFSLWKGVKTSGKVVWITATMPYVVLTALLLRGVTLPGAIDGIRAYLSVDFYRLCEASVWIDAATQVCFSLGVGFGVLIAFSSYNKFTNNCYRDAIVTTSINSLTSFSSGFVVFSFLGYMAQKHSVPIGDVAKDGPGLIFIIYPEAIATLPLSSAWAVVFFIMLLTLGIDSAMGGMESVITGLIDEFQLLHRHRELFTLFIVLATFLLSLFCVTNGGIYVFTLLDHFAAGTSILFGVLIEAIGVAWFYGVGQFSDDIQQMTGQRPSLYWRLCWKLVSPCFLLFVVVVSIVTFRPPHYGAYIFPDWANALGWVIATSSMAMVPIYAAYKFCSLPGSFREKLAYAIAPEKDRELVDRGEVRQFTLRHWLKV

Histamine H3 receptor [7] = target: T3, Histamine H3 receptor (Homo sapiens, UniProt Q9Y5N1); assay: Displacement of [3H]-(R)-alpha-methylhistamine from human H3 receptor expressed in HEK293T cells after 120 mins by scintillation counting; assay type: cell-based, HEK-293T
T3 sequence (Q9Y5N1 whole entry): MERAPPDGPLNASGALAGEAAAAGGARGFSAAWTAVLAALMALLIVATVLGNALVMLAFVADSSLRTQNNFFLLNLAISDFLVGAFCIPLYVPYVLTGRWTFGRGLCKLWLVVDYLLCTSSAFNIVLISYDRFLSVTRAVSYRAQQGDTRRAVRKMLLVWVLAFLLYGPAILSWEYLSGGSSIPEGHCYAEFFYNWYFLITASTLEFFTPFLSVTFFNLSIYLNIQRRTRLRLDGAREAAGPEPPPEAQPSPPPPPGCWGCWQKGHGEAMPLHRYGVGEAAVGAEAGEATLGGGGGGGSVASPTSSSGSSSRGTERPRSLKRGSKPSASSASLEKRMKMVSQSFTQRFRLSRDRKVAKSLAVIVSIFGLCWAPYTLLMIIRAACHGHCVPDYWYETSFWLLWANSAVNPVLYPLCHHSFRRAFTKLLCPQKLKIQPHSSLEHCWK

[8] = target: Voltage-gated inwardly rectifying potassium channel KCNH2 (Homo sapiens, UniProt Q12809); assay: Inhibition of human ERG by IonWorks assay
Sequence of Voltage-gated inwardly rectifying potassium channel KCNH2 (Q12809 whole entry): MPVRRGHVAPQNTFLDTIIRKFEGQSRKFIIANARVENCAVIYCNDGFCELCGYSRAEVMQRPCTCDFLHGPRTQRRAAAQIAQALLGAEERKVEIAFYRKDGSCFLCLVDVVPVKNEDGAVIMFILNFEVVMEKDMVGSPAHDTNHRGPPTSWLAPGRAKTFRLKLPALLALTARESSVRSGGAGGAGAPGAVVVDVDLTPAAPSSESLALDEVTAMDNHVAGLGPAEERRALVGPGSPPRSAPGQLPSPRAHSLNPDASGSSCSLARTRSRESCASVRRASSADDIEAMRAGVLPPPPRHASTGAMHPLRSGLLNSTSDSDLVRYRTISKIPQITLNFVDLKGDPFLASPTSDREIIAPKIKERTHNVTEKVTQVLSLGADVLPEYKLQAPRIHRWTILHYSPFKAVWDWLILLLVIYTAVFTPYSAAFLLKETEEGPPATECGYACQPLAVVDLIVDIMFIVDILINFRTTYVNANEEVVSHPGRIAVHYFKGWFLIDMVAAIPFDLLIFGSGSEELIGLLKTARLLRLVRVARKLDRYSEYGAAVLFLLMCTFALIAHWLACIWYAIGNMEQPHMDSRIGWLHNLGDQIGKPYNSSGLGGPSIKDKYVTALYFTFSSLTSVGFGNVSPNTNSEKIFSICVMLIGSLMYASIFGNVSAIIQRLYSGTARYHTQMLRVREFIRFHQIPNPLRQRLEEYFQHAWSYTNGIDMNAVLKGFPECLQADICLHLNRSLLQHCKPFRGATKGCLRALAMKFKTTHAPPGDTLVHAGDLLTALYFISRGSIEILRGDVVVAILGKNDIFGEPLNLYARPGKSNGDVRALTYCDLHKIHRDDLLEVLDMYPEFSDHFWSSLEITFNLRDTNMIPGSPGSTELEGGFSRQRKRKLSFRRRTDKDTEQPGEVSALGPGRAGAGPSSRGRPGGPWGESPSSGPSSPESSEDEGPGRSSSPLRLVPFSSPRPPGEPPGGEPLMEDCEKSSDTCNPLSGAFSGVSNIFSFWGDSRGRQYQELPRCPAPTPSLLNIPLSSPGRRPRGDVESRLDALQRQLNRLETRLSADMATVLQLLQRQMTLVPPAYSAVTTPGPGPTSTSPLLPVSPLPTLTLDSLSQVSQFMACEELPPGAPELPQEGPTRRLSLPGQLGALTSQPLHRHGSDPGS

hERG (KCNH2) = hERG (KCNH2) (Homo sapiens, UniProt Q12809); assay: Inhibition of human ERG at 10 uM by IonWorks assay
Sequence of hERG (KCNH2) (Q12809 whole entry): as above

Histamine H3 receptor [9] = target: Histamine H3 receptor (Rattus norvegicus, UniProt Q9QYN8); assay: Displacement of [3H]-(R)-alpha-methylhistamine from rat H3 receptor expressed in HEK293T cells after 120 mins by scintillation counting; assay type: cell-based, HEK-293T
Sequence of Histamine H3 receptor (Rattus norvegicus, UniProt Q9QYN8) (Q9QYN8 whole entry): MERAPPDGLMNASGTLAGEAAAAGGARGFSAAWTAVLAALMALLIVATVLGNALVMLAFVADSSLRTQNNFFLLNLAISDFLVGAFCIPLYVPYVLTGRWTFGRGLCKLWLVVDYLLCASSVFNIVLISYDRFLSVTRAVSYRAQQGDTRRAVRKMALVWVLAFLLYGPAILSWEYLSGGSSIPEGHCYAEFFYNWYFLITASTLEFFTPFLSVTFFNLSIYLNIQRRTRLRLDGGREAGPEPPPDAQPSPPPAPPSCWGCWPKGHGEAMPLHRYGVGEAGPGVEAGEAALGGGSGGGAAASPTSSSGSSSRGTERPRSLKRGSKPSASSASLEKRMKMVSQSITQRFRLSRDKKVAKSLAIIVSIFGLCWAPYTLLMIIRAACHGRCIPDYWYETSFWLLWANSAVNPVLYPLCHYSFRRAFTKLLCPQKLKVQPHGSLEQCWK

Histamine H3 receptor [10] = target: T3, Histamine H3 receptor; assay: Inverse agonist activity at human H3 receptor expressed in HEK293T cells assessed as inhibition of {35S]GTPgamma binding relative to basal level; assay type: cell-based; conditions: HEK-293T, concentration not given here
How it was run: (§1)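 Basal [35S]GTPγS binding was measured in membranes from HEK cells expressing human H3 receptor, across a range of concentrations. EC50 and maximal inhibition relative to basal binding were derived.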

Rattus norvegicus = assay: Inhibition of (R)-alpha-methylhistamine-induced water consumption in rat dispogenia model at 3 to 10 mg/kg, ip administered 30 mins prior (R)-alpha-methylhistamine challenge measured over 1 hr; assay type: functional, organism-based
How it was run: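 Rat dipsogenia model: test article was given ip at 3 or 10 mg/kg 30 min before the H3 agonist (R)-α-methylhistamine. Water consumed during the 1 h after agonist dosing was recorded and compared with vehicle and agonist-alone groups (p < 0.05).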

Histamine H3 receptor [11] = target: T3, Histamine H3 receptor; assay: Inverse agonist activity at human H3 receptor expressed in HEK293T cells assessed as inhibition of {35S]GTPgamma binding; assay type: cell-based; conditions: HEK-293T; how it was run: as §1

| Ki (Histamine H3 receptor [7]) | Ki (Histamine H3 receptor [9]) | SMILES | also measured |
| --- | --- | --- | --- |
| 1 nM |  | CCNC(=O)c1ccc(-c2ccc3c(c2)CCN(CCN2CCC[C@H]2C)C3=O)cc1 | Ki [1]: > 3000 nM; Ki [2]: > 10000 nM; Ki [3]: 10100 nM; Ki [4]: > 10000 nM; Ki (D(2) dopamine receptor): > 10000 nM; Ki [5]: 300 nM; Ki (Histamine H1 receptor): 7230 nM; Ki (Histamine H2 receptor): > 10000 nM; Ki [6]: > 10000 nM; IC50 [8]: 7400 nM |
| 21.7 nM |  | C[C@@H]1CCCN1CCN1CCc2c(cccc2-c2ccc(C#N)cc2)C1=O | inhibition at 10 µM (hERG (KCNH2)): 96% |
| 12.7 nM | 110 nM | C[C@H]1CCCN1CCN1CCc2cc(-c3ccc(F)cc3)ccc2C1=O |  |
| 11 nM | 86 nM | O=C1c2ccc(-c3ccc(F)cc3)cc2CCN1CCN1CCCC1 |  |
| 1.2 nM | 23 nM | C[C@@H]1CCCN1CCN1CCc2cc(-c3ccc(F)cc3)ccc2C1=O | IC50 [8]: 300 nM |
| 7.7 nM | 82 nM | O=C1c2ccc(-c3ccc(F)c(F)c3)cc2CCN1CCN1CCCC1 |  |
| 0.6 nM |  | C[C@@H]1CCCN1CCN1CCc2cc(Oc3ccc(C#N)cc3)ccc2C1=O | inhibition at 10 µM (hERG (KCNH2)): 95% |
| 23.8 nM |  | C[C@@H]1CCCN1CCN1Cc2cc(-c3ccc(C#N)cc3)ccc2C1=O | inhibition at 10 µM (hERG (KCNH2)): 98% |
| 7.8 nM |  | O=C1c2ccc(-c3ccc(F)cc3)cc2CCN1CCN1CCCCC1 |  |
| 3.4 nM | 73 nM | N#Cc1cccc(-c2ccc3c(c2)CCN(CCN2CCCC2)C3=O)c1 |  |
| 1.7 nM |  | CNC(=O)c1ccc(-c2ccc3c(c2)CCN(CCN2CCCC2)C3=O)c(F)c1 |  |
| 11.6 nM | 164 nM | O=C1c2ccc(-c3cccc(F)c3)cc2CCN1CCN1CCCC1 |  |
| 6 nM |  | O=C(c1ccc(-c2ccc3c(c2)CCN(CCN2CCCC2)C3=O)cc1)C1CC1 | inhibition at 10 µM (hERG (KCNH2)): 65% |
|  |  | CN(C)C(=O)c1ccc(-c2ccc3c(c2)CCN(CCN2CCCC2)C3=O)cc1 | inhibition (Histamine H3 receptor [10]): 65%; inhibition (Rattus norvegicus): Active; Activity (Histamine H3 receptor [11]): Dose-dependent effect |
| 2.4 nM |  | O=C(c1ccc(-c2ccc3c(c2)CCN(CCN2CCCC2)C3=O)cc1)N1CCCC1 |  |
| 18 nM | 153 nM | N#Cc1ccc(-c2ccc3c(c2)CCN(CCCN2CCCCC2)C3=O)cc1 |  |
| 8.1 nM | 153 nM | O=C1c2ccc(-c3ccc(F)cc3F)cc2CCN1CCN1CCCC1 |  |
|  | 49 nM | C[C@H]1CCCN1CCN1CCc2cc(-c3ccc(C#N)cc3)ccc2C1=O |  |
| 7.8 nM |  | O=C1c2ccc(-c3ccncc3)cc2CCN1CCN1CCCC1 | inhibition at 10 µM (hERG (KCNH2)): 93% |
| 14.1 nM | 174 nM | O=C1c2ccc(-c3ccccc3F)cc2CCN1CCN1CCCC1 |  |
| 1.2 nM |  | C[C@@H]1CCCN1CCN1CCc2cc(Oc3ccc(C#N)cn3)ccc2C1=O | inhibition at 10 µM (hERG (KCNH2)): 89% |
|  | 5.8 nM | C[C@@H]1CCCN1CCN1CCc2cc(-c3ccc(C#N)cc3)ccc2C1=O | IC50 [8]: 140 nM |
| 2.1 nM |  | O=C(NC1CCC1)c1ccc(-c2ccc3c(c2)CCN(CCN2CCCC2)C3=O)cc1 | IC50 [8]: 2500 nM |
| 11.4 nM | 145 nM | O=C1c2ccc(-c3ccccc3)cc2CCN1CCN1CCCC1 |  |
